# In ChEMBL document CHEMBL1143391, “Design, synthesis, and evaluation of oxygen-containing macrocyclic peptidomimetics as inhibitors of HCV NS3 protease” (J Med Chem, 2009):
# Legend:
# [1] = Binding affinity to HCV NS3 protease by spectrophotometry; parameters: species or system Hepacivirus hominis
# Summary of the method: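 Continuous assay with NS4A-tethered single-chain NS3 serine protease, read out chromogenically. Affinity reported as Ki*.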
# Hepatitis C virus = test: Antiviral activity against HCV RNA replication in human hepatoma cells by replicon assay; assay type: functional, organism-based, Hepacivirus hominis
# [2] = Selectivity for HCV NS3 protease over human neutrophil elastase
Compound,Ki [1],EC90 (Hepatitis C virus; read-out: EC90),Ratio [2],EC90 (Hepatitis C virus)
C=CCNC(=O)C(=O)[C@@H]1CCCCCCCO[C@@H](C)[C@H](NC(=O)N[C@H](CN2C(=O)CN(C)CC2=O)C(C)(C)C)C(=O)N2C[C@H]3[C@@H]([C@H]2C(=O)N1)C3(C)C,6 nM,60 nM,1100,
CC(C)(C)OC(=O)N[C@H]1CS(=O)(=O)CCCCCCC[C@@H](C(=O)C(=O)NC2CC2)NC(=O)[C@@H]2[C@@H]3[C@H](CN2C1=O)C3(C)C,670 nM,,,
C=CCNC(=O)C(=O)[C@@H]1CCCCCCCO[C@@H](C)[C@H](NC(=O)N[C@H](CN2C(=O)CC(C)(C)CC2=O)C(C)(C)C)C(=O)N2C[C@H]3[C@@H]([C@H]2C(=O)N1)C3(C)C,7 nM,,1400,40 nM
C=CCNC(=O)C(=O)[C@@H]1CCCCCCCOC[C@H](NC(=O)N[C@H](CN(C)S(=O)(=O)c2cccs2)C(C)(C)C)C(=O)N2C[C@H]3[C@@H]([C@H]2C(=O)N1)C3(C)C,14 nM,150 nM,100,
CC(C)(C)OC(=O)N[C@@H]1C(=O)N2C[C@H]3[C@@H]([C@H]2C(=O)N[C@H](C(=O)C(N)=O)CCCCCCCCCC1(C)C)C3(C)C,250 nM,,,
C=CCNC(=O)C(=O)[C@@H]1CCCCCCCO[C@@H](C)[C@H](NC(=O)N[C@H](CN2C(=O)C3CCC(C3)C2=O)C(C)(C)C)C(=O)N2C[C@H]3[C@@H]([C@H]2C(=O)N1)C3(C)C,3 nM,30 nM,2800,
C=CCNC(=O)C(=O)[C@@H]1CCCCNC(=O)OCCC[C@H](NC(=O)OC(C)(C)C)C(=O)N2C[C@H]3[C@@H]([C@H]2C(=O)N1)C3(C)C,660 nM,,,
CC(C)(C)NC(=O)N[C@H](C(=O)N1C[C@H]2[C@@H]([C@H]1C(=O)NC(CC1CCC1)C(=O)C(N)=O)C2(C)C)C(C)(C)C (some centres undefined) [BOCEPREVIR],14 nM,350 nM,2200,
C=CCNC(=O)C(=O)[C@@H]1CCCCCCCOC[C@H](NC(=O)N[C@H](CN2C(=O)C3CCC(C3)C2=O)C(C)(C)C)C(=O)N2C[C@H]3[C@@H]([C@H]2C(=O)N1)C3(C)C,3 nM,30 nM,1500,
C=CCNC(=O)C(=O)[C@@H]1CCCCCCCO[C@@H](C)[C@H](NC(=O)N[C@H](CN2CCC(C)(C)CC2=O)C(C)(C)C)C(=O)N2C[C@H]3[C@@H]([C@H]2C(=O)N1)C3(C)C,8 nM,60 nM,1300,

# The next lines start with the values.
Ki [1],EC90 (Hepatitis C virus; read-out: EC90),Ratio [2],EC90 (Hepatitis C virus),Compound
400 nM,,,,C=CCNC(=O)C(=O)[C@@H]1CCCCCCCOC[C@H](NC=O)C(=O)N2C[C@H]3[C@@H]([C@H]2C(=O)N1)C3(C)C
18 nM,,350,,C=CCNC(=O)C(=O)[C@@H]1CCCCCCCOC[C@H](NC(=O)N[C@H](CN(C)S(=O)(=O)CC)C(C)(C)C)C(=O)N2C[C@H]3[C@@H]([C@H]2C(=O)N1)C3(C)C
7 nM,50 nM,300,,C=CCNC(=O)C(=O)[C@@H]1CCCCCCCOC[C@H](NC(=O)N[C@H](CN2C(=O)CC(C)(C)CC2=O)C(C)(C)C)C(=O)N2C[C@H]3[C@@H]([C@H]2C(=O)N1)C3(C)C
320 nM,,,,C=CCNC(=O)C(=O)[C@@H]1CCCCCCC(=O)CC[C@H](NC(=O)OC(C)(C)C)C(=O)N2C[C@H]3[C@@H]([C@H]2C(=O)N1)C3(C)C
36 nM,,,,C=CCNC(=O)C(=O)[C@@H]1CCCCCCCCC[C@H](NC(=O)OC(C)(C)C)C(=O)N2C[C@H]3[C@@H]([C@H]2C(=O)N1)C3(C)C
15 nM,80 nM,300,,C=CCNC(=O)C(=O)[C@@H]1CCCCCCCOC[C@H](NC(=O)N[C@H](CN2C(=O)CN(C)CC2=O)C(C)(C)C)C(=O)N2C[C@H]3[C@@H]([C@H]2C(=O)N1)C3(C)C
21 nM,160 nM,160,,C=CCNC(=O)C(=O)[C@@H]1CCCCCCCOC[C@H](NC(=O)N[C@H](CN2CCCCC2=O)C(C)(C)C)C(=O)N2C[C@H]3[C@@H]([C@H]2C(=O)N1)C3(C)C
160 nM,,9,,C=CCNC(=O)C(=O)[C@@H]1CCCCCCCOC[C@H](NC(=O)N[C@H](C(=O)C2CC2)C2CCCCC2)C(=O)N2C[C@H]3[C@@H]([C@H]2C(=O)N1)C3(C)C
150 nM,,,,C=CCNC(=O)C(=O)[C@@H]1CCCCCCCOC[C@H](NC(=O)OC(C)(C)C)C(=O)N2C[C@H]3[C@@H]([C@H]2C(=O)N1)C3(C)C
21 nM,100 nM,140,,C=CCNC(=O)C(=O)[C@@H]1CCCCCCCOC[C@H](NC(=O)N[C@H](CN2CCC(C)(C)CC2=O)C(C)(C)C)C(=O)N2C[C@H]3[C@@H]([C@H]2C(=O)N1)C3(C)C
